Measurements pooled from the literature.
Compare with care: the assays were run in different laboratories.
Target: Mitogen-activated protein kinase 13 (MAPK13, Homo sapiens, UniProt O15264)
One construct used (O15264 1-365): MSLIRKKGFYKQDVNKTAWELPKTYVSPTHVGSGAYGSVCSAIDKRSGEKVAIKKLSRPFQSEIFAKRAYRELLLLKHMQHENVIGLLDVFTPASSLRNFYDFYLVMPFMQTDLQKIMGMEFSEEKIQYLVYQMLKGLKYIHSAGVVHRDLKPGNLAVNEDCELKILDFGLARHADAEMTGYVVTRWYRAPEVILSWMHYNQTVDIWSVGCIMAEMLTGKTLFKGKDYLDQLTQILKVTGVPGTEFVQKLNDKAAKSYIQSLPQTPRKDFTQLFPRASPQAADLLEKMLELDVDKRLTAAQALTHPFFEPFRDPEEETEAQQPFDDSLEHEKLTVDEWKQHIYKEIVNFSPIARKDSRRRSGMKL

`COc1ccc2c(c1)O[C@H](c1ccc(OC)c(OC)c1)C[C@@H]2NC(=O)C1(c2ccc3c(c2)OC(F)(F)O3)CC1` gave a remaining binding of 100% (cell-free assay; competition with immobilised ligand; 1 µM).
`CCN1CCN(Cc2ccc(C(=O)Nc3ccc(C)c(Oc4ccc5c(c4)CC(=O)N5)c3)cc2C(F)(F)F)CC1` has a remaining binding of 100% (binding; competition with immobilised ligand; 1 µM).
`COc1cnc(Nc2cccc(S(N)(=O)=O)c2)nc1N1CCN(c2ccccc2)C(=O)C1` has a remaining binding of 95% (binding; competition with immobilised ligand; 1 µM).
The remaining binding of `Cc1c[nH]c2nccc(Oc3c(F)cc(Nc4cc(Cl)nc(N)n4)cc3F)c12` is reported as 89% (cell-free assay; competition with immobilised ligand; 0.1 µM).
The remaining binding of `O=C(Nc1c[nH]nc1C(=O)NC1CCNCC1)c1cc(F)cc(F)c1` is reported as 92% (binding; competition with immobilised ligand; 1 µM).
With `C[C@@H](c1ccc(-n2cnc3c(N)ncnc32)cc1)N1CCc2nn(C)c(Cc3ccccc3)c2C1=O` the remaining binding was 83% (binding; competition with immobilised ligand; 0.1 µM).
`N[C@@H]1CCN(c2nccc(-c3cnn4ncccc34)n2)C1` gave a remaining binding of 100% (binding; 1 µM).
`c1cncc(-c2cccc(Nc3nccc(NC4CCCCC4)n3)c2)c1` gave a remaining binding of 86% (binding; competition with immobilised ligand; 10 µM).
`NS(=O)(=O)c1cc(NC(=O)Cc2ccccc2)ccc1Oc1cccc(Cl)c1` has a remaining binding of 100% (cell-free assay; competition with immobilised ligand; 1 µM).
With `O=C(c1ccc(Nc2ncc(Cl)c(-c3ccc(Cl)s3)n2)cc1)N1CCC(N2CCCC2)CC1` the remaining binding was 100% (binding; competition with immobilised ligand; 1 µM).
`CN(c1nccc(-c2cnn3ncccc23)n1)C1CC1` gave a remaining binding of 100% (binding; 1 µM).
The remaining binding of `CCS(=O)(=O)c1cc2cc(C[C@](O)(CC(C)(C)c3ccc(F)cc3C(N)=O)C(F)(F)F)[nH]c2cn1` is reported as 100% (cell-free assay; competition with immobilised ligand; 1 µM).
`COc1ncc2cc3ccccc3nc2c1C#N` gave a remaining binding of 79% (cell-free assay; competition with immobilised ligand; 5 µM).
For `Cc1cnn2ncc(-c3ccnc(N(C)C)n3)c2c1`, the remaining binding was 100% (binding; 1 µM).
With `Cc1cc(NC(=O)c2cccc(S(F)(F)(F)(F)F)c2)cc(-n2ccn3nc(-c4cccnc4)cc23)c1` the remaining binding was 79.6% (cell-free assay; competition with immobilised ligand; 1 µM).
For `C[C@H]1CCN(c2nccc(-c3cnn4ncccc34)n2)C1`, the remaining binding was 83% (binding; 1 µM).
With `C[C@@]1(Cc2ccc(C#N)cc2)C(=O)N(c2cc(Cl)cc(Cl)c2)c2ncc(C(=O)NC3(c4nc(C5CCC5)no4)CC3)n21` the remaining binding was 100% (cell-free assay; competition with immobilised ligand; 1 µM).
For `O=C(c1ccc(Nc2nccc(-c3cc4ccccc4s3)n2)cc1)N1CCC(N2CCCC2)CC1`, the remaining binding was 100% (binding; competition with immobilised ligand; 1 µM).
`COc1ccnn2ncc(-c3ccnc(N(C)C)n3)c12` gave a remaining binding of 100% (binding; 1 µM).
`CS(=O)(=O)N1CCCC(NC(=O)[C@H](CCC2CCCCC2)NC(=O)c2ccc(CNC(=O)c3cnc4ccccn34)cc2)C1` (stereo partly shown) has a remaining binding of 100% (cell-free assay; competition with immobilised ligand; 0.1 µM).
`Cc1cnc(Nc2ccc(C(=O)N3CCC(N4CCCC4)CC3)cc2)nc1-c1cc2ccccc2s1` has a remaining binding of 100% (binding; competition with immobilised ligand; 1 µM).
For `CN(C)c1ncc(F)c(-c2cnn3ncccc23)n1`, the remaining binding was 96% (binding; 1 µM).
